MC4R barr agon: human MC4R agonism via beta-arrestin | activation, % at 8.9 µM | U2OS MC4R beta-arrestin complementation, luminescence; percent of melanotan II response, DMSO zero | AID 540308 | P32245 | hit rate 0.98% among 360,000;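 active = activation above a per-plate cutoff, the mean activation of sample wells on that plate plus 3 SD, cut at about 8% in these data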
HTR5A inv ctr: inverse agonist of human HTR5A in OPRM1-OPRD1 counter-screen; P47898; HTR5A cell line, luminescence, inverse agonism; inhibition, % at 9.3 µM; hit rate 0.083% among 340,000; AID 504634; in the data active = inhibition mostly above about 23%, no sharp cut-off; inactive = mostly below about 18%
Target sequence (P47898 whole entry, looked up): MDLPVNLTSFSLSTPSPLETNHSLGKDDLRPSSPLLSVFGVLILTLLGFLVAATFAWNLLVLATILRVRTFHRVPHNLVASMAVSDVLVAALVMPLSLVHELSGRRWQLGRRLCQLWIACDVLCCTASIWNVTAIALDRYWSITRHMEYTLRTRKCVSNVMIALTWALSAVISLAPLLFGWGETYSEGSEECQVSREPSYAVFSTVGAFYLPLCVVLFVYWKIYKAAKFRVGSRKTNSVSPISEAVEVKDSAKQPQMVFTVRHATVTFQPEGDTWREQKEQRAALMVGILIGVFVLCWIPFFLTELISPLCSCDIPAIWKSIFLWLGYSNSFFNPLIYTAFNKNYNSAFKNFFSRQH
MC4R antag cAMP: human MC4R antagonism in cAMP assay | AID 540295 | hit rate 0.48% among 360,000 | MC4R-expressing cells, MTII-stimulated cAMP, LANCE TR-FRET | P32245 | inhibition, % at 6.5 µM;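 active = inhibition above its plate's cutoff, the mean of tested wells on that plate plus 3 SD, cut at about 29% in these data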
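Assay system: U2OS-MC4R stable cell line; Also added: Melanotan II; Technique: Eu-cAMP/anti-cAMP TR-FRET, emission 671 nm; Times: 30-min compound, 1-h challenge, 1-h detection, room temperature.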
MOR-DOR inv ag: inverse agonist of human OPRM1-OPRD1 heterodimerization. P35372+P41143. cell-based MOR-DOR heterodimer luminescence, inverse agonism. inhibition, % at 9.3 µM. hit rate 0.21% among 340,000; in the data active = inhibition above about 22%, passing the limit was not always enough
MOR-DOR ag: agonists of human mu-delta opioid receptor heterodimerization. activation, % at 9.3 µM. cells, OPRM1-OPRD1 heterodimerization, luminescence. hit rate 0.3% among 340,000. P35372+P41143; in the data active = activation above about 18%
HTR5A ag: counter-screen for OPRM1-OPRD1 agonists: human HTR5A agonism | activation, % at 9.3 µM | HTR5A agonist assay, luminescence, cell-based | AID 504692 | P47898 | hit rate 0.61% among 340,000; in the data active = activation mostly above about 9.5%, no sharp cut-off; inactive = mostly below about 7.6%
cAMP nonselect: counter-screen for MC4R antagonists: nonselective cAMP signaling inhibitors; shares compounds with MC4R antag cAMP; parental U2OS, forskolin cAMP, LANCE TR-FRET; inhibition, % at 6.5 µM; hit rate 26% among 1,600; AID 602193;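 active = mean inhibition over triplicates above the low-control well mean plus 3 SD, set per campaign, cut at about 13% in these data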;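 also: signal is single emission at 671 nm which falls as cellular cAMP rises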
MC4R antag conf: human MC4R cAMP antagonism confirmation. inhibition, % at 6.5 µM. AID 602195. shares compounds with MC4R antag cAMP. hit rate 27% among 1,600. MC4R-expressing cells, MTII-stimulated cAMP, TR-FRET; in the data active = inhibition above about 29%
A number is an active result. A selection: hits, their analogues and other compounds. The true share with any hit is near 2.4%.

CO/N=C/C1CCN(c2ncc(C(F)(F)F)cc2Cl)C1=O (stereo unspecified) was read as MC4R barr agon inactive, HTR5A inv ctr inactive, MC4R antag cAMP inactive, MOR-DOR inv ag inactive, MOR-DOR ag inactive and HTR5A ag inactive.
`O=C(Nc1cccc(S(=O)(=O)NC2=NCCC2)c1)c1cn(-c2ccccc2)nc1-c1ccc(F)cc1` gave MC4R barr agon inactive, HTR5A inv ctr inactive, MC4R antag cAMP 29, MOR-DOR inv ag inactive, MOR-DOR ag inactive, HTR5A ag inactive, cAMP nonselect inactive and MC4R antag conf inactive.
For COc1ccc(NC(=O)c2cc3n(n2)C(C(F)(F)F)CC(c2ccc(OC)cc2)N3)cc1 (stereo unspecified) the results were MC4R barr agon inactive, HTR5A inv ctr inactive, MC4R antag cAMP inactive, MOR-DOR inv ag inactive, MOR-DOR ag inactive and HTR5A ag inactive.
Screening COC(=O)c1cc([N+](=O)[O-])c(-n2ccnc2)c([N+](=O)[O-])c1 returned MC4R barr agon inactive, HTR5A inv ctr inactive, MC4R antag cAMP 30.6, MOR-DOR inv ag inactive, MOR-DOR ag inactive, HTR5A ag inactive, cAMP nonselect inactive and MC4R antag conf inactive.
For Cn1cc(CN2C[C@H]3CC[C@H]2C3)c(-c2ccccc2F)n1 the results were MC4R barr agon inactive, HTR5A inv ctr inactive, MC4R antag cAMP 29, MOR-DOR inv ag inactive, MOR-DOR ag inactive, HTR5A ag inactive, cAMP nonselect inactive and MC4R antag conf inactive.
`COc1ccc(-c2csc(NC(=O)C3CC(=O)N(c4ccc5c(c4)OCCO5)C3)n2)cc1` (stereo unspecified) gave MC4R barr agon inactive, HTR5A inv ctr inactive, MC4R antag cAMP inactive, MOR-DOR inv ag inactive, MOR-DOR ag inactive and HTR5A ag inactive.
Screening N#Cc1c(NC(=O)C2CC=CCC2C(=O)O)sc2c1CCCCCC2 (stereo unspecified) returned MC4R barr agon inactive, HTR5A inv ctr inactive, MC4R antag cAMP inactive, MOR-DOR inv ag inactive, MOR-DOR ag inactive and HTR5A ag inactive.
`CCOC(=O)c1c(-c2ccc(F)cc2)csc1NC(=O)CN1C(=O)NC2(CCCCC2C)C1=O` (stereo unspecified) gave MC4R barr agon inactive, HTR5A inv ctr inactive, MC4R antag cAMP 32, MOR-DOR inv ag inactive, MOR-DOR ag inactive, HTR5A ag inactive, cAMP nonselect inactive and MC4R antag conf inactive.
For COc1cc(NC(=O)COc2ccccc2Cl)ccc1NC(=O)c1cccs1 the results were MC4R barr agon inactive, HTR5A inv ctr inactive, MC4R antag cAMP inactive, MOR-DOR inv ag inactive, MOR-DOR ag inactive and HTR5A ag inactive.
`CCNC(=O)C1CCCN(C(=O)c2ccc3ccccc3c2)CC1` (stereo unspecified) gave MC4R barr agon inactive and MC4R antag cAMP inactive.
Nc1c(C(=O)Nc2ccccc2F)sc2nc(Cc3ccccc3)cc(C(F)(F)F)c12 was read as MC4R barr agon inactive, HTR5A inv ctr inactive, MC4R antag cAMP 111.3, MOR-DOR inv ag inactive, MOR-DOR ag inactive, HTR5A ag inactive, cAMP nonselect inactive and MC4R antag conf inactive.
Screening COc1ccccc1Nc1nc(N)nc(CN2CCN(c3ccccc3)CC2)n1 returned MC4R barr agon inactive, HTR5A inv ctr inactive, MC4R antag cAMP inactive, MOR-DOR inv ag inactive, MOR-DOR ag inactive and HTR5A ag inactive.
For CC(C)(C)c1ccc(C(=O)Nc2sc3c(c2C(=O)O)CCC3)cc1 the results were MC4R barr agon inactive, HTR5A inv ctr inactive, MC4R antag cAMP 30.4, MOR-DOR inv ag inactive, MOR-DOR ag inactive, HTR5A ag inactive, cAMP nonselect inactive and MC4R antag conf inactive.
Screening COc1ccc(CC(=O)NCC2CCCN(Cc3ccc(F)cc3F)C2)cc1 (stereo unspecified) returned MC4R barr agon inactive, HTR5A inv ctr inactive, MC4R antag cAMP inactive, MOR-DOR inv ag inactive, MOR-DOR ag inactive and HTR5A ag inactive.
`CSc1cccc(N2CC(C(=O)N(Cc3nnc(-c4ccccc4Cl)o3)C3CC3)CC2=O)c1` (stereo unspecified) gave MC4R barr agon inactive, HTR5A inv ctr inactive, MC4R antag cAMP inactive, MOR-DOR inv ag inactive, MOR-DOR ag inactive and HTR5A ag inactive.

Screens: PubChem, The Scripps Research Institute Molecular Screening Center
